SENP1 inh: human SENP1 catalytic domain inhibitors, primary screen, biochemical, FRET, uHTS. Sentrin-specific protease 1 (Homo sapiens), Q9P0U3. recombinant SENP1 catalytic domain, CyPet-SUMO1-YPet FRET cleavage. inhibition, % at 10 µM. 0.21% of 360,000 active. AID 624204, 2012;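 active means inhibition at least 30% at 10 µM, raw YFP signal under a set limit, fluorescence ratio 0.5 to 1.5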
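Assay system: hSENP1 catalytic domain, recombinant. Amount: SENP1 enzyme, 20 pM final. Schedule: 50 min reaction, RT, dark. Technique: FRET, CFP and YFP emission. Control set: no-enzyme wells low, DMSO-plus-enzyme wells high control.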
FAS-TE inh: FAS thioesterase domain inhibitors, primary screen, biochemical, fluorescence intensity, uHTS; Fatty acid synthase (Homo sapiens), P49327; recombinant FAS-TE, OMFH fluorogenic substrate, fluorescence endpoint; inhibition, % at 15 µM; 0.67% of 360,000 active; AID 602261, 2012;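 active means compounds whose normalised, plate-corrected inhibition of enzyme fluorescence in the single-dose primary screen is 50% or more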
ADAM17 inh: ADAM17 inhibitors, primary screen, biochemical, QFRET; 0.83% of 370,000 active; Disintegrin and metalloproteinase domain-containing protein 17 (Homo sapiens), P78536; inhibition, % at 6.95 µM; AID 720648, 2013; recombinant ADAM17, EDANS/DABCYL FRET peptide cleavage;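 active means inhibition above the mean of compounds lying between control limits plus 3 SD, set per campaign, cut at about 8.5% in these data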
ADAM10 inh: human ADAM10 inhibitors, primary screen, biochemical, QFRET, HTS | Disintegrin and metalloproteinase domain-containing protein 10 (Homo sapiens), O14672 | recombinant ADAM10, EDANS/DABCYL FRET peptide cleavage, 3 h | inhibition, % at 7 µM | 0.62% of 370,000 active | AID 720582, 2013;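 active means inhibition above a per-campaign cutoff equal to the mean of compounds falling between control-based bounds plus 3 SD, cut at about 20% in these data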
Target sequence (O14672 214-748 limits assumed): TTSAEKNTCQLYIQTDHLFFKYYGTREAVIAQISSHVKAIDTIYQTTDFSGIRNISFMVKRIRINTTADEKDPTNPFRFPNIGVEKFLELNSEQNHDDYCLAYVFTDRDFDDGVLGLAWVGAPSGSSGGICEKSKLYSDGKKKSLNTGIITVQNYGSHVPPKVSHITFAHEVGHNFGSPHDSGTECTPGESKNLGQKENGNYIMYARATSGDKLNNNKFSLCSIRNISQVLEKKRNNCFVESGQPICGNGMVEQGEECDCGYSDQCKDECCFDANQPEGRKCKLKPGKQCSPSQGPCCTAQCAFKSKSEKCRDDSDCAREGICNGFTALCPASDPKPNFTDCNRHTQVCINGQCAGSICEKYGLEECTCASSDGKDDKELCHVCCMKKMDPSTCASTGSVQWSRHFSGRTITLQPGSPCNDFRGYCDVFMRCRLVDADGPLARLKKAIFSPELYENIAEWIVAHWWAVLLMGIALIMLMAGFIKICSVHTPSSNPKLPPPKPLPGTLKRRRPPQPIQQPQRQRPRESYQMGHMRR
ADAM10 counter: ADAM10 inhibitors, counter-screen for ADAM17 exosite inhibitor project, biochemical, FRET, human ADAM10; shares compounds with ADAM17 inh; recombinant ADAM10, EDANS/DABCYL FRET peptide cleavage, 3 h; inhibition, % at 6.95 µM; 47% of 2,900 active; AID 743256, 2014;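 active means mean inhibition over the triplicate runs exceeds the activity threshold set in the earlier primary screen, cut at about 20% in these data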
ADAM17 confirm: ADAM17 inhibitors, hit retest, confirmation, biochemical, QFRET peptide cleavage | recombinant ADAM17, EDANS/DABCYL QFRET peptide cleavage | shares compounds with ADAM17 inh | inhibition, % at 6.95 µM | 65% of 2,900 active;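 active means mean inhibition across replicates above the hit cutoff set in the primary screen, cut at about 8.5% in these data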
Each line names hits and unclear results; the compound was inactive in the other large screens (follow-up assays come after a bar, where shown). Hits are enriched below; roughly 1.9% of the tested compounds scored in any of these assays.

COC(=O)[C@]12C[C@H](CC(=O)NCc3ccc(C)o3)C(=O)N(CCc3ccc(OC)c(OC)c3)C1=C[C@H](C(C)C)O[C@@H]2C1CC1	none (no result: SENP1 inh, FAS-TE inh)
CC(C)C[C@@H](CN1CCC[C@H]1CN1C(=O)C(=O)NC[C@@H]1Cc1ccccc1)N1C[C@H](Cc2ccc(O)cc2)N(CC2CCCCC2)C(=O)C1=O	ADAM17 inh 10 | ADAM10 counter 20 | ADAM17 confirm 11
COc1ccc(C2=Nn3c(nnc3-c3ccccc3F)SC2)cc1OC1CCCC1	ADAM17 inh 11, ADAM10 inh 27 | ADAM10 counter 24 | ADAM17 confirm 17
CCc1ccc(N(CC(=O)Nc2nc3ccc(C)cc3s2)S(=O)(=O)c2c(C)noc2C)cc1	ADAM17 inh 9.7 | ADAM10 counter 46 | ADAM17 confirm 26
CCCNC(=O)c1cc(C2CCCCN2S(=O)(=O)c2ccc(OC)cc2)on1 (configuration not stated)	none
CCNC(=O)N(C)[C@H]1C[C@H]2c3[nH]c4cccc(-c5ccc6c(c5)OCO6)c4c3CCN2C[C@H]1[C@H](C)O	none (no result: SENP1 inh, FAS-TE inh)
COc1cccc(C(O)c2ncc(-c3cccc(C(F)(F)F)c3)[nH]2)c1 (configuration not stated)	ADAM17 inh 10 | ADAM10 counter inactive | ADAM17 confirm 9.8
Cc1ccc2[nH]c(O)c(N=Nc3ccccc3[N+](=O)[O-])c2c1	none
Oc1ccc2ccccc2c1/C=N/Nc1ccccc1	none
O=C(NC1CCCCN(Cc2cccc(C(F)(F)F)c2)C1=O)c1ccc(F)cc1 (configuration not stated)	none (no result: SENP1 inh, FAS-TE inh)
CN1CCN(C(=S)NC(=O)c2ccc(S(=O)(=O)N3CCOCC3)cc2)CC1	none
Cc1cc2c(nc1C)CCCN2S(=O)(=O)c1ccc(C(F)(F)F)cc1	none (no result: SENP1 inh, FAS-TE inh)
COc1ccc(CC(=O)NNC(=S)Nc2ccccc2)cc1Br	none
COc1ccc(C[N+]2=C(N)NC3=C4CCCCC4n4c(=O)n(-c5ccccc5)c(=O)n4C3C2)c(OC)c1 (configuration not stated)	none (no result: SENP1 inh, FAS-TE inh)
CC(C)CNc1cccc2c1S(=O)(=O)N(Cc1cn(Cc3cccc(F)c3)nn1)Cc1ccccc1O2	none (no result: SENP1 inh, FAS-TE inh)
C=CCN1C(=O)[C@@H](CC(=O)NCc2cccc3ccccc23)[C@]2(C(=O)OC)CCCCC=C12	none (no result: SENP1 inh, FAS-TE inh)
CCOc1ccc(C(=O)c2nc3c(n2O)CCCC3)cc1	ADAM17 inh 9.8 | ADAM10 counter inactive | ADAM17 confirm 9.7
COC[C@H](NS(=O)(=O)c1ccc(Br)cc1F)[C@@H](O)c1ccccc1	ADAM17 inh 9.8 | ADAM10 counter inactive | ADAM17 confirm 10
Clc1cccc(COn2c(-c3ccc(Cl)cc3Cl)nc3ncccc32)c1	ADAM17 inh 11 | ADAM10 counter inactive | ADAM17 confirm inactive
O=C(COCc1ccccc1)N1CC[C@H]2[C@H](CCCN2Cc2ccc(F)cc2)C1	none (no result: SENP1 inh, FAS-TE inh)
O=S1(=O)c2ccc(N3CCCC3)cc2Oc2ccccc2CN1Cc1cn(Cc2ccc(C(F)(F)F)cc2)nn1	none (no result: SENP1 inh, FAS-TE inh)
CC(C)(C)OC(=O)NCCCC[C@H](NC(=O)c1[nH]cnc1C(=O)N[C@@H](Cc1ccccc1)C(=O)OC(C)(C)C)C(=O)OC(C)(C)C	none
Cc1cc(Cl)ccc1OCc1n[nH]c(=S)n1C1CCCCC1	ADAM17 inh 9.3 | ADAM10 counter 30.3 | ADAM17 confirm 11.0
O=C(Cc1cccs1)NC1CCCCN(Cc2ccc(Cl)cc2)C1=O (configuration not stated)	none (no result: SENP1 inh, FAS-TE inh)
CN1C(=O)/C(=C\c2cccc(OCc3ccccc3)c2)SC1=S	none
CNC(=O)C1CC(=O)N/C(=N/N=C(\C)c2cccs2)S1 (configuration not stated)	ADAM17 inh 10.0 | ADAM10 counter inactive | ADAM17 confirm 13.5
COC(=O)[C@]12C[C@H](CC(=O)N3CCN(C(=O)C4CC4)CC3)C(=O)N(Cc3cccc4ccccc34)C1=C[C@H](COCc1ccccc1)O[C@@H]2C	ADAM17 inh 10.0 (no result: SENP1 inh, FAS-TE inh) | ADAM10 counter 24 | ADAM17 confirm 20
Cc1ccccc1-n1nc2c(c1NC(=O)c1ccc(S(=O)(=O)N(C)C)cc1)CSC2	ADAM17 inh 13 | ADAM10 counter inactive | ADAM17 confirm 9.4
O=[N+]([O-])CC(c1ccccc1)P(=O)(c1ccccc1)c1ccccc1 (configuration not stated)	ADAM17 inh 16 | ADAM10 counter inactive | ADAM17 confirm 32
CCC(C(=O)Nc1ccccc1N1CCCC1)c1cccc(Cl)c1 (configuration not stated)	none (no result: SENP1 inh, FAS-TE inh)
COc1ccc(OCCC(=O)OCC(=O)NC(=O)NC2CCCCC2)cc1	none
O=C(NC(=S)NNC(=O)c1cc2ccccc2cc1O)c1ccco1	ADAM17 inh 9.3 | ADAM10 counter inactive | ADAM17 confirm inactive
CC1CCN(N=Nc2nc3c([nH]2)c(=O)n(C)c(=O)n3C)CC1	ADAM17 inh 17 | ADAM10 counter inactive | ADAM17 confirm 9.3
O=C(O)c1cc([N+](=O)[O-])ccc1-c1ccc([N+](=O)[O-])cc1C(=O)O	ADAM17 inh 9.4 | ADAM10 counter inactive | ADAM17 confirm inactive
COc1cccc(CNC(=O)CCS(=O)(=O)c2ccc3c(c2)NC(=O)CS3)c1	ADAM17 inh 8.7 | ADAM10 counter inactive | ADAM17 confirm inactive
CCOC(=O)CC(=O)CSCC(=O)Nc1ccc(C)cc1	ADAM17 inh 9.1 | ADAM10 counter inactive | ADAM17 confirm inactive
O=C(Nc1ccc2c(c1)CCC2)c1cccc(S(=O)(=O)N2CCN(c3ccccc3)CC2)c1	ADAM17 inh 9.1 | ADAM10 counter 20 | ADAM17 confirm 15
N#Cc1c(NC(=O)COC(=O)C2CC3C=CC2C3)oc(-c2ccccc2)c1-c1ccccc1 (configuration not stated)	ADAM17 inh 8.9 | ADAM10 counter inactive | ADAM17 confirm inactive
CC(C)(C)S(=O)(=O)N1Cc2cc(CO)ccc2[C@@H]1CCO	none (no result: SENP1 inh, FAS-TE inh)
CCO[C@H]1OC(C(=O)NCc2nc3ccccc3[nH]2)=C[C@@H](c2csc3ccccc23)[C@@H]1CCCO	ADAM17 inh 12 | ADAM10 counter inactive | ADAM17 confirm inactive
COC(=O)c1cc(-c2cccc(OC(F)(F)F)c2)c(=O)n2c1CCC2	none (no result: SENP1 inh, FAS-TE inh)
